In ChEMBL document CHEMBL1123806, “Effects of derivatives of kahweol and cafestol on the activity of glutathione S-transferase in mice” (1987):

Columns and labels:
[1] = target: T1, Glutathione S-transferase Mu 1 (Mus musculus) (UniProt P10649); assay: GST activity in the cytosols of liver of ICR/Ha mice, using 1-Chloro-2,4-dinitrobenzene as substrate; format: functional, tissue-based
T1 sequence (whole entry): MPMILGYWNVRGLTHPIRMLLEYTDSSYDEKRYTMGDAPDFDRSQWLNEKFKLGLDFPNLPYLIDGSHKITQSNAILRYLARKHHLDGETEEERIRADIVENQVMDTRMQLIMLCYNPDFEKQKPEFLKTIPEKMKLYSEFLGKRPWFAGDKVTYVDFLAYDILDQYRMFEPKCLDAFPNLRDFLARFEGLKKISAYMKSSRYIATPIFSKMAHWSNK
How it was run: (§1)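 Mice (6-8 wk, groups of 4-5, semipurified diet) dosed po once daily for 3 days with 10 μmol in 0.2 mL cottonseed oil/10% ethanol. Vehicle-only controls. Killed 24 h after the last dose. Tissue homogenized in phosphate buffer pH 7.5, then spun at 100000g for 1 h to give cytosol. CDNB conjugation read at 340 nm, 30 °C, pH 6.5 phosphate, 5 mM GSH, 1 mM CDNB. Units µmol/min/mg protein, mean ± SD; ratio = treated/control.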

Mus musculus [2] = organism: Mus musculus; assay: GST activity in the cytosols of small bowel mucosa of ICR/Ha mice was determined by using 1-Chloro-2,4-dinitrobenzene as the substrate.; format: functional; how it was run: as §1
Mus musculus [3] = organism: Mus musculus; assay: Tissue acid-soluble sulfhydryl levels of liver of ICR/Ha mice. P<0.005; format: functional
How it was run: (§2)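 Same dosing: 10 μmol po daily for 3 days in cottonseed oil/10% ethanol, vehicle controls, tissues taken 24 h after the last dose. Homogenate (phosphate pH 7.5) used at once. Ellman method: equal volume 4% sulfosalicylic acid, then supernatant plus 9 volumes of 0.1 mM DTNB in 0.1 M phosphate pH 8.0. Read spectrophotometrically. Units µmol SH/g tissue, mean ± SD; ratio = treated/control.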

Mus musculus [4] = organism: Mus musculus; assay: Tissue acid-soluble sulfhydryl levels of small bowel mucosa of ICR/Ha mice. P < 0.005; format: functional; how it was run: as §2
[5] = Ratio is the compound /control(SH level in liver); format: functional, Mus musculus; how it was run: as §2
Mus musculus [6] = organism: Mus musculus; assay: Ratio is the compound /control(SH in small bowel mucosa); format: functional; how it was run: as §2
[7] = target: T1, Glutathione S-transferase Mu 1 (Mus musculus); assay: Ratio is the compound /control(Specific activity in liver(GST)); format: functional, tissue-based; how it was run: as §1
[8] = target: T1, Glutathione S-transferase Mu 1 (Mus musculus); assay: Ratio is the compound /control(Specific activity in small bowel mucosa(GST)); format: functional; how it was run: as §1
Mus musculus [9] = organism: Mus musculus; assay: GST activity in the cytosols of small bowel mucosa of ICR/Ha mice was determined by using 1-Chloro-2,4-di nitrobenzene as the substrate; format: functional; how it was run: as §1
[10] = target: T1, Glutathione S-transferase Mu 1 (Mus musculus); assay: GST activity in the cytosols of the forestomach of ICR/Ha mice was determined by using 1-Chloro-2,4-dinitrobenzene as the substrate; format: functional, tissue-based; settings: Stomach; how it was run: as §1
[11] = target: T1, Glutathione S-transferase Mu 1 (Mus musculus); assay: GST activity in the cytosols of the lung of ICR/Ha mice was determined by using 1-Chloro-2,4-dinitrobenzene as the substrate; format: functional; how it was run: as §1
[12] = Tissue acid-soluble sulfhydryl levels of liver of ICR/Ha mice.; format: functional, Mus musculus; how it was run: as §2
Mus musculus [13] = organism: Mus musculus; assay: Tissue acid-soluble sulfhydryl levels of small bowel mucosa of ICR/Ha mice; format: functional; how it was run: as §2
[14] = target: T1, Glutathione S-transferase Mu 1 (Mus musculus); assay: Ratio is the compound /control(Specific activity in forestomach); format: functional, tissue-based; settings: Stomach; how it was run: as §1
[15] = target: T1, Glutathione S-transferase Mu 1 (Mus musculus); assay: Ratio is the compound /control(Specific activity in lung); format: functional; how it was run: as §1
[16] = Tissue acid-soluble sulfhydryl levels of liver of ICR/Ha mice; format: functional, Mus musculus; how it was run: as §2
[17] = target: T1, Glutathione S-transferase Mu 1 (Mus musculus); assay: GST activity in the cytosols of small bowel mucosa of ICR/Ha mice was determined by using 1-Chloro-2,4-di nitrobenzene as the substrate.; format: functional; how it was run: as §1
Mus musculus [18] = organism: Mus musculus; assay: Tissue acid-soluble sulfhydryl levels of small bowel mucosa of ICR/Ha mice.; format: functional; how it was run: as §2
Mus musculus [19] = organism: Mus musculus; assay: GST activity in the cytosols of small bowel mucosa of ICR/Ha mice was determined by using 1-Chloro-2,4-dinitrobenzene as the substrate; format: functional; how it was run: as §1

Row | SMILES | Specific activity (uM min-1 (mg of protein)-1) [1] | Ratio [7] | Ratio [8] | Specific activity (uM min-1 (mg of protein)-1) [10] | Specific activity (uM min-1 (mg of protein)-1) [11] | Ratio [14] | Ratio [15] | Specific activity (uM min-1 (mg of protein)-1) [17] | Specific activity (Mus musculus [2]) | SH level (Mus musculus [3]) [µM/g] | SH level (Mus musculus [4]) [µM/g] | Ratio [5] | Ratio (Mus musculus [6]) | Specific activity (Mus musculus [9]) | SH level [12] [µM/g] | SH level (Mus musculus [13]) [µmol/g] | SH level [16] [µM/g] | SH level (Mus musculus [18]) [µmol/g] | Specific activity (Mus musculus [19])
1 | CC(=O)OC[C@@]1(O)C[C@@]23CCC4[C@H]5CCO[C@H]5CC[C@@]4(C)C2CCC1C3 (some centres undefined) | 1.25 | 1.06 | 1 | – | – | – | – | – | 0.41 uM min-1 (mg of protein)-1 | 14.3 | 8.2 | 1.42 | 1.4 | – | – | – | – | – | –
2 | C[C@@]12CCc3occc3C1CC[C@@]13CC(CCC12)C(O)(CO)C3 (some centres undefined) | 3.35 | 2 | 3.8 | 0.91 | 0.26 | 1.2 | 1 | 1.36 | – | – | – | 2 | 1.5 | – | 14.9 | – | – | 7.9 | –
3 | CC1(O)C[C@@]23CCC4c5ccoc5C=C[C@@]4(C)C2CCC1C3 (some centres undefined) | 2.59 | 1.8 | 4.5 | 0.92 | 0.24 | 1.4 | 0.8 | 1.34 | – | – | – | 0.9 | 1.2 | – | – | 7.7 | 8.3 | – | –
4 | CC(=O)OC1C[C@@]23CCC4c5ccoc5CC[C@@]4(C)C2CCC1C3 (some centres undefined) | 2.24 | 1.3 | 5.1 | 0.83 | 0.29 | 1.1 | 1.1 | 1.83 | – | – | – | 1.8 | 1.5 | – | 13.3 | – | – | 8.3 | –
5 | C[C@@]12CCc3occc3C1CC[C@]13CCC(CCC12)C3 (some centres undefined) | 2.62 | 1.6 | 2.6 | 0.85 | 0.33 | 1.1 | 1.3 | – | – | – | – | 1.7 | 1.6 | 0.95 uM min-1 (mg of protein)-1 | 13 | 8.4 | – | – | –
6 | CC(=O)OC[C@@]1(O)C[C@@]23CCC4C5=C(CC[C@@]4(C)C2CCC1C3)OCC5 (some centres undefined) | 1.27 | 1.08 | 1 | – | – | – | – | – | 0.41 uM min-1 (mg of protein)-1 | – | – | 1.55 | 1.2 | – | 15.6 | – | – | 7.1 | –
7 | C[C@@]12C=Cc3occc3C1CC[C@]13CC(O)C(CCC12)C3 (some centres undefined) | 3.57 | 2.5 | 5.7 | 1.01 | 0.23 | 1.5 | 0.8 | 1.72 | – | – | – | 1.1 | 1.7 | – | – | 10.9 | 9.5 | – | –
8 | CC(=O)OC[C@@]1(O)C[C@@]23CC[C@@H]4c5ccoc5CC[C@@]4(C)[C@@H]2CC[C@@H]1C3 [CAFESTOL ACETATE] | 3.24 | 2.74 | 7.5 | – | – | – | – | – | 3 uM min-1 (mg of protein)-1 | – | – | 1.41 | 2 | – | 14.3 | – | – | 12 | –
9 | C[C@@]12C=Cc3occc3C1CC[C@]13CC(=O)C(CCC12)C3 (some centres undefined) | 3.67 | 2.6 | 6.1 | 1.05 | 0.28 | 1.6 | 1 | 1.84 | – | – | – | 1.3 | 1.6 | – | 11.8 | – | – | 10.4 | –

The next lines start with results.

Row | Specific activity (uM min-1 (mg of protein)-1) [1] | Ratio [7] | Ratio [8] | Specific activity (uM min-1 (mg of protein)-1) [10] | Specific activity (uM min-1 (mg of protein)-1) [11] | Ratio [14] | Ratio [15] | Specific activity (uM min-1 (mg of protein)-1) [17] | SMILES | Specific activity (Mus musculus [2]) | SH level (Mus musculus [3]) [µM/g] | SH level (Mus musculus [4]) [µM/g] | Ratio [5] | Ratio (Mus musculus [6]) | Specific activity (Mus musculus [9]) | SH level [12] [µM/g] | SH level (Mus musculus [13]) [µmol/g] | SH level [16] [µM/g] | SH level (Mus musculus [18]) [µmol/g] | Specific activity (Mus musculus [19])
10 | 2.26 | 1.4 | 3.6 | 0.76 | 0.27 | 1 | 1 | – | CC1(O)C[C@@]23CCC4c5ccoc5CC[C@@]4(C)C2CCC1C3 (some centres undefined) | – | – | – | 2.1 | 1.6 | 1.3 uM min-1 (mg of protein)-1 | 16.3 | 8.6 | – | – | –
11 | 3.06 | 2.1 | 3.9 | 0.63 | 0.36 | 0.9 | 1.2 | – | C[C@@]12C=Cc3occc3C1CC[C@]13CCC(CCC12)C3 (some centres undefined) | – | – | – | 1.1 | 1.2 | 1.18 uM min-1 (mg of protein)-1 | – | 7.8 | 9.5 | – | –
12 | 4.3 | 3 | 7.3 | 1.4 | 0.29 | 2.1 | 1 | 2.21 | C[C@@]12C=Cc3occc3C1CC[C@@]13CC(CCC12)C(O)(CO)C3 (some centres undefined) | – | – | – | 1.5 | 2.1 | – | 13 | – | – | 13.1 | –
13 | 1.48 | 1.25 | 1.4 | – | – | – | – | – | C[C@@]12CC[C@@H]3OCC[C@@H]3C1CC[C@@]13CC(CCC12)[C@@](O)(CO)C3 (some centres undefined) | – | – | – | 1.44 | 1.2 | – | – | 7.4 | 14.5 | – | 0.54 uM min-1 (mg of protein)-1
14 | 3.68 | 2.6 | 6.9 | 0.94 | 0.3 | 1.4 | 1 | 2.06 | CC(=O)OC1C[C@@]23CCC4c5ccoc5C=C[C@@]4(C)C2CCC1C3 (some centres undefined) | – | – | – | 1.1 | 1.7 | – | – | 10.8 | 10.1 | – | –
15 | 2.85 | 1.7 | 5.7 | 0.88 | 0.29 | 1.2 | 1.1 | 2.06 | C[C@@]12CCc3occc3C1CC[C@]13CC(=O)C(CCC12)C3 (some centres undefined) | – | – | – | 1.8 | 1.9 | – | 13.3 | – | – | 10.3 | –
16 | 2.54 | 1.5 | 4.2 | 0.91 | 0.2 | 1.2 | 0.8 | – | C[C@@]12CCc3occc3C1CC[C@]13CC(O)C(CCC12)C3 (some centres undefined) | – | – | – | 1.7 | 2.2 | 1.52 uM min-1 (mg of protein)-1 | 12.8 | 11.9 | – | – | –
17 | 1.22 | 1.04 | 1.1 | – | – | – | – | – | C[C@@]12CCC3=C(CCO3)C1CC[C@@]13CC(CCC12)[C@@](O)(CO)C3 (some centres undefined) | 0.42 uM min-1 (mg of protein)-1 | – | – | 1.18 | 1.1 | – | 11.9 | – | – | 6.5 | –
